Assay outcomes: PubChem BioAssay, The Scripps Research Institute Molecular Screening Center
An excerpt weighted towards active compounds, which were near 3.4% of everything screened.
TAAR1 antag = antagonists of human TAAR1; actives 1.5% (n = 360,000); AID 624466; CHO RD-HGA16 TAAR1, Fluo-8 calcium fluorescence, antagonist; inhibition, % at 3 µM; Q96RJ0;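 active = inhibition above a per-plate cutoff, the mean inhibition of test compounds on that plate plus 3 SD, cut at about 49% in these data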
Target sequence (Q96RJ0 whole entry, looked up): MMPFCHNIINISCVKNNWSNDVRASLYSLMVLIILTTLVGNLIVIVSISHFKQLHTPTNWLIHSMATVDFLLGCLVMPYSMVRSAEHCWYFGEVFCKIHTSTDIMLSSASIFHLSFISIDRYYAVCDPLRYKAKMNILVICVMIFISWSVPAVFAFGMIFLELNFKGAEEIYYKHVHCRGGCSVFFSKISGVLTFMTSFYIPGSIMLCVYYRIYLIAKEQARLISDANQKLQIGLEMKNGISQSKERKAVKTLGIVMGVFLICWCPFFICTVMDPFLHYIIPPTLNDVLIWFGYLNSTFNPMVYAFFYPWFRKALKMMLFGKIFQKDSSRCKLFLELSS
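Test system: hTAAR1-expressing CHO RD-HGA16 cells, Gα16-coupled; Probe or stimulus: EC80 β-phenethylamine stimulus; Compound dosing: single nominal final test compound concentration of 3 µM; Timing: 140 s kinetic read after compound, 140 s after agonist; Signal: Fluo-8 calcium-sensitive fluorescence; Measure: % inhibition of agonist calcium response; Controls: DMSO and EC80 PEA controls.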
CHRM1 PAM = positive allosteric modulators of human M1 muscarinic receptor. AID 588819. actives 0.088% (n = 360,000). P11229. CHO-K1 hM1, Fluo-8 calcium fluorescence, ACh EC20; 0% = ACh EC20, 100% = maximal ACh. activation, % at 3 µM; in the data active = activation above about 19%, passing the limit was not always enough
TAAR1 agonist = human TAAR1 agonism; Q96RJ0; AID 624467; activation, % at 3 µM; CHO RD-HGA16 TAAR1, Fluo-8 calcium fluorescence; vehicle wells 0%, saturating PEA agonist 100%; actives 0.99% (n = 360,000);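 active = activation above the mean activation of all test compounds in the run plus 3 SD, cut at about 38% in these data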
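Test system: RD-HGA16 (CHO) cells co-expressing Gα16 and hTAAR1 / Benchmarks: DMSO vehicle as 0%, PEA at EC100 as 100% / Repeats: no replicates (n 1) / Measure: % activation from peak over basal fluorescence ratio, DMSO-to-PEA scaled / Timing: 17-24 h plating, Fluo-8 75 min 37 °C, 30 min RT / Technique: kinetic Fluo-8 calcium fluorescence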
M1 ag = activates human CHRM1 receptor; P11229; CHO-K1 hM1, Fluo-8 calcium fluorescence, agonist mode; 0% DMSO, 100% acetylcholine EC100; activation, % at 3 µM; actives 0.33% (n = 360,000);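 active = activation above the run's mean compound activation plus 3 SD, cut at about 16% in these data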;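 note: peak over basal fluorescence ratio within a 140 s kinetic read after compound addition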
CHRM1 antagonist = antagonists of human M1 muscarinic receptor; actives 1.3% (n = 360,000); CHO-K1 hM1, Fluo-8 calcium fluorescence, ACh EC80 antagonist; inhibition, % at 3 µM; AID 588852; P11229;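 active = percent inhibition above its own plate's cutoff, namely the mean of that plate's compound wells plus 3 SD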;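 note: peak over basal fluorescence ratio during 140 s after agonist addition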
A number is an active result; n = inactive; x = no result shown.

SMILES	TAAR1 antag	CHRM1 PAM	TAAR1 agonist	M1 ag	CHRM1 antagonist
NC(=O)c1cccc(Nc2nc(C(N)Cc3ccc(C(F)(F)F)cc3)cs2)n1 (stereo unspecified)	n	n	n	n	n
COc1cccc(-c2cc3nc(NCCN4CCCC4)n(C)c(=O)c3s2)c1	n	n	n	n	n
CC(C)c1ccc(NC2CCCN(C(=O)CC3CCCC3)C2)cc1 (stereo unspecified)	n	n	n	n	n
CCNc1nc2c(c(=O)n(C)c(=O)n2C)n1Cc1ccc(Cl)cc1	n	n	n	n	29
COCCOC(=O)c1c(C)nc(SCC(=O)Nc2ccc(OC)cc2)c(C#N)c1-c1ccco1	n	n	n	n	n
CCOC(=O)C1=C(COC(=O)/C=C/c2cccc(F)c2)NC(=O)NC1C (stereo unspecified)	52	n	n	n	n
C=CCCC1CN(Cc2ccc(OC)cc2)S(=O)(=O)c2c(Oc3ccc(C)cc3)cccc2O1 (stereo unspecified)	n	x	n	x	x
Cc1ccc(S(=O)(=O)NCCC(=O)N2CCC(C(N)=O)CC2)cc1C	n	24	n	n	n
CCCOc1ccc(C(=O)NCC(c2cccs2)N(C)C)cc1 (stereo unspecified)	n	n	n	n	n
CCOc1ccc(-c2[nH]ncc2Oc2ccccc2OCC)c(O)c1	49.4	n	n	n	n
C[C@H]1CN([C@@H](C)CO)C(=O)c2cccc(NC(=O)Nc3ccc(C(F)(F)F)cc3)c2O[C@H]1CN(C)C	n	26.5	n	n	n
COC(=O)[C@]12CCCCC=C1N(Cc1ccc3c(c1)OCO3)C(=O)[C@H](CC(=O)N1CCCC1)C2	54	x	n	x	x
COC(=O)C1=C(C)N(Cc2cccc(C(F)(F)F)c2)C(=NCc2ccc(C(F)(F)F)cc2)NC1c1cccc(C(F)(F)F)c1 (stereo unspecified)	n	x	n	x	x
Cc1ccccc1C(=O)N1CCC(C(=O)N2CCN(c3ncccn3)CC2)CC1	n	n	n	n	n
CCN(CC)S(=O)(=O)c1ccc(/C=C/C(=O)OCC(=O)Nc2cccc3ccccc23)cc1	n	n	n	n	n
CCC(C)N1CCN(C(=O)C2CCN(S(=O)(=O)c3c(C)noc3/C=C/c3ccco3)CC2)CC1 (stereo unspecified)	n	n	n	n	80
CC(OC(=O)c1cccc(O)c1)C(=O)N(C)Cc1ccccc1 (stereo unspecified)	n	n	n	n	n
CCCCCc1ccc(OCCOCCn2c[n+](C)c3ccccc32)c(CCCCC)c1	x	n	x	n	79.3
COC(=O)Cc1ccc(NC(=S)NCCSc2ccc(C)cc2)cc1	n	n	n	n	n
Cc1cc(/C=C2\NC(=S)N(C)C2=O)ccc1N1CCCC1	82.5	n	142.3	54.8	59.2
O=C(Nc1cccc(Cl)c1)c1csc([C@H]2C[C@H](O)[C@@H](CO)O2)n1	n	n	n	n	n
CC(=O)c1cccc(S(=O)(=O)N2CCC(C(=O)OC3CCOC3=O)CC2)c1 (stereo unspecified)	n	n	n	n	27
O=C(Nc1cccc(O)c1)N1CCOCC1	n	n	n	n	n
C=CCNC(=O)N1CCc2[nH]c3ccc(F)cc3c2C1	n	n	n	24.5	n
O=C1N/C(=N\S(=O)(=O)c2ccccc2)S/C1=C\c1cc([N+](=O)[O-])ccc1O	53.6	n	n	32.3	n
SMILES	TAAR1 antag	CHRM1 PAM	TAAR1 agonist	M1 ag	CHRM1 antagonist
COc1ccc(-n2ncc3c(N4CCN(c5cc(C)ccc5C)CC4)ncnc32)cc1	103	n	n	n	n
CC(C)(C)CN1CCNC[C@H]1Cc1cccc2ccccc12	n	n	n	n	n
COC(=O)[C@]12CCCCC=C1N(Cc1ccccc1)C(=O)[C@H](CC(=O)N1CCCC1)C2	56	x	n	x	x
O=C(Nc1ccc(Cl)cc1)OC[C@@H]1CSCCS(=O)(=O)N1	n	x	n	x	x
CC(C)(C)OC(=O)NCCCCCNC(=O)c1[nH]cnc1C(=O)N[C@@H](Cc1ccccc1)C(=O)OCc1ccccc1	54	n	n	n	n
N#C/C(=C/c1ccc(N2CCOCC2)o1)c1nc2ccccc2[nH]1	n	n	48.9	25.2	n
CC(C)N1CCN(c2ccncc2S(=O)(=O)N2CCCCC2)CC1	n	n	n	n	97.5
O=C(Cn1cnc2ccccc2c1=O)NCCC(=O)Nc1ccccc1C(F)(F)F	n	n	n	n	n
Cc1ccc(NC(=O)c2cc(S(=O)(=O)N(C)C)ccc2N2CCCC2)cc1S(=O)(=O)N(C)C	n	n	n	n	32
O=C(CCCc1nc(-c2ccc(Cl)cc2)no1)NC1CCCC1	n	n	n	n	37
